From ChEMBL document CHEMBL1157537 (J Med Chem, 2008)
Active and inactive are the calls of the source. The calls are words filed in the database; no cut-off is given here.

Legend:
[1] = biological target: T1, Progesterone receptor (Homo sapiens) (UniProt P06401); assay: Agonist activity at human progesterone receptor relative to progesterone; assay type: functional
T1 sequence (whole entry): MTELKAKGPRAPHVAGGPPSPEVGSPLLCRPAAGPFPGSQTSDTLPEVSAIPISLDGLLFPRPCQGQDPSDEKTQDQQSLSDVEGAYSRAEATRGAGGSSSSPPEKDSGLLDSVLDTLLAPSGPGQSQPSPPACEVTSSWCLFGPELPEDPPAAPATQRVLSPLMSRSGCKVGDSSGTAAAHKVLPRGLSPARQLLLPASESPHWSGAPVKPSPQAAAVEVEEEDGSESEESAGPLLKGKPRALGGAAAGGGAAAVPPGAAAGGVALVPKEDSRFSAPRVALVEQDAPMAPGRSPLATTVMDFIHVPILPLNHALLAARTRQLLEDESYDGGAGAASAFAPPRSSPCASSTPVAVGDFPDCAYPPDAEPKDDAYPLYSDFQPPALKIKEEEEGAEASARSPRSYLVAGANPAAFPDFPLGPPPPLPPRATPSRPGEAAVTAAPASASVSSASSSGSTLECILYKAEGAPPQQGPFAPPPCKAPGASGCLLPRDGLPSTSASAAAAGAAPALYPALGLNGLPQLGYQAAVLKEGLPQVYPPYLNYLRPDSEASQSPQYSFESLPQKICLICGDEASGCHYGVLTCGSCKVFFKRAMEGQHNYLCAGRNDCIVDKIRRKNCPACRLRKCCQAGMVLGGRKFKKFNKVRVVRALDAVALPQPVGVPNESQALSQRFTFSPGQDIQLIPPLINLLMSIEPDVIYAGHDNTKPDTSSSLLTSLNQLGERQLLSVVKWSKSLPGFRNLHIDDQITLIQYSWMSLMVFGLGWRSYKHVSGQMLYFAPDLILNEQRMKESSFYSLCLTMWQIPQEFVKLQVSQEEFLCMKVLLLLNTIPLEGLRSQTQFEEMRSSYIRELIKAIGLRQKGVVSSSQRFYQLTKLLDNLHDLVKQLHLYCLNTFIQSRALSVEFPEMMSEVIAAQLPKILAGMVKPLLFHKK

Cynomolgus monkey = assay: Inhibition of ovulation in cynomolgus monkey assessed as reduction of progesterone level after 3 weeks; assay type: functional, organism-based; conditions: Macaca fascicularis
Rattus norvegicus = species: Rattus norvegicus; assay: Progestational activity in estrone-treated ovariectomized rat assessed as inhibition of medroxyprogesterone acetate-induced effect on vaginal epithelial thickness; assay type: functional, organism-based
Summary of the method: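 Antagonist mode of the estrone-treated ovariectomized rat multi-endpoint model: compound was combined with MPA plus estrone, with vehicle and estrone-only groups. Endpoints were uterine epithelial cell height, vaginal epithelial thickness and mammary alveolar bud proliferation.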

CC1=C[C@@H]([C@@H]2Oc3c(F)cc(F)cc3-c3ccc4c(c32)C(C)=CC(C)(C)N4)CCC1 (stereo in doubt; (-)-5c)
Efficacy [1]: 145% | Activity (Cynomolgus monkey): Active | Activity (Rattus norvegicus): inactive
